Data from ChEMBL document CHEMBL1123860, “C1- and C3-methyl-substituted derivatives of 7-hydroxy-2-(di-n-propylamino)tetralin: activities at central dopamine receptors” (1987).
Several values for one entry are separate records, joined by “and”; a condition that tells them apart may be missing. Equal entries are not always repeated. Activity calls are given as the source filed them. The rule behind the calls is not given here.

Key:
Rattus norvegicus [1] = organism: Rattus norvegicus; test: Tested for locomotor activity by measuring accumulated counts/30 min in reserpine-non-pretreated rats; format: functional
Summary of the method: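 Nonpretreated rats were injected with test drug 5 min before a photocell motility session, and counts were accumulated over 30 min. Activity expressed as percent of saline controls, mean ± SEM (n = 3–5), compared by Student's t test. Injections were 5 mL/kg at approximately neutral pH.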

Rattus norvegicus [2] = organism: Rattus norvegicus; test: Effect on half-maximal decrease of DOPA formation in rat striatal regions; In active (no significant effect […]); format: functional, organism-based
Rattus norvegicus [3] = organism: Rattus norvegicus; test: Effect on half-maximal decrease of DOPA formation in rat limbic regions; In active (no significant effect […]); format: functional; conditions: Limbic system
Rattus norvegicus [4] = organism: Rattus norvegicus; test: Effect on half-maximal decrease of DOPA formation in rat limbic regions; format: functional; conditions: Limbic system
Rattus norvegicus [5] = organism: Rattus norvegicus; test: Effect on half-maximal decrease of DOPA formation in rat striatal regions; format: functional
Rattus norvegicus [6] = organism: Rattus norvegicus; test: Tested for locomotor activity by measuring accumulated counts/30 min in reserpine-pretreated rats; format: functional
Summary of the method: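 Rats given reserpine 5 mg/kg sc 18 h beforehand, then test drug sc immediately before the session. Motor activity recorded by photocell motility meter as accumulated counts over 30 min, mean ± SEM (n = 3–4). Reserpine controls were used; Student's t test. Injection volume 5 mL/kg at roughly neutral pH.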

Rattus norvegicus [7] = test: Effect on half-maximal decrease of DOPA formation in rat limbic regions; In active (no significant decrease at […] sc); format: functional, organism-based; conditions: Limbic system

| Compound | No. of counts (Rattus norvegicus [1]) | ED50 (Rattus norvegicus [2]) | ED50 (Rattus norvegicus [3]) | ED50 (Rattus norvegicus [4]) [µmol/kg] | ED50 (Rattus norvegicus [5]) [µmol/kg] | No. of counts (Rattus norvegicus [6]) | ED50 (Rattus norvegicus [7]) | ED50 (Rattus norvegicus [3]; ip) [µmol/kg] |
| --- | --- | --- | --- | --- | --- | --- | --- | --- |
| CCCN(CCC)[C@H]1Cc2cc(O)ccc2C[C@H]1C | 119% | inactive | inactive | 11 | 7.5 | 331 counts/30 min | – | – |
| CCCN(CCC)[C@H]1Cc2cc(O)ccc2C[C@@H]1C | 89% | inactive | inactive | – | – | 35 counts/30 min | – | – |
| CCCN(CCC)[C@H]1Cc2cc(OC)ccc2CC1C (stereo partly specified) | 96% | inactive | inactive | – | – | – | – | – |
| CCCN(CCC)[C@@H]1CCc2ccc(O)cc2C1 | – | – | – | 0.01 | 0.01 | 46 counts/30 min | – | – |
| CCCN[C@H]1Cc2cc(OC)ccc2CC1C (stereo partly specified) | 128% | inactive | inactive | – | – | – | – | – |
| CCCN(CCC)[C@@H]1CCc2ccc(OC)cc2C1C (single isomer, unassigned; 5) [listing 1 of 2 here] | 109% and 92% | – | – | – | – | 4 counts/30 min | – | – |
| CCCN(CCC)[C@@H]1CCc2ccc(OC)cc2C1C (single isomer, unassigned; 5) [listing 2 of 2 here] | – | inactive | inactive | – | – | – | inactive | – |
| CCCN(CCC)[C@@H]1CCc2ccc(O)cc2C1C (single isomer, unassigned; 6) [listing 1 of 2 here] | 126% and 136% | – | – | – | – | 14 counts/30 min and 17 counts/30 min | – | – |
| CCCN(CCC)[C@@H]1CCc2ccc(O)cc2C1C (single isomer, unassigned; 6) [listing 2 of 2 here] | – | inactive | inactive | – | – | – | – | – |
| CCCN(CCC)[C@@H]1CCc2ccc(OC)cc2C1C (single isomer, unassigned; 9) [listing 1 of 2 here] | 38% and 28% | – | – | – | 1.3 | – | – | 0.9 |
| CCCN(CCC)[C@@H]1CCc2ccc(OC)cc2C1C (single isomer, unassigned; 9) [listing 2 of 2 here] | – | inactive | inactive | – | – | – | – | – |
| CCCN(CCC)[C@@H]1CCc2ccc(O)cc2C1C (single isomer, unassigned; 10) [listing 1 of 2 here] | – | – | – | – | – | 50 counts/30 min and 20 counts/30 min | – | – |
| CCCN(CCC)[C@@H]1CCc2ccc(O)cc2C1C (single isomer, unassigned; 10) [listing 2 of 2 here] | – | inactive | inactive | – | – | – | – | – |
| CCCN[C@@H]1CCc2ccc(O)cc2C1C (single isomer, unassigned; (+)) | – | – | – | 1.4 | 1.2 | 59 counts/30 min | – | – |
| CCCN[C@@H]1CCc2ccc(O)cc2C1C (single isomer, unassigned; (-)) [listing 1 of 2 here] | – | – | – | – | – | 8 counts/30 min | – | – |
| CCCN[C@@H]1CCc2ccc(O)cc2C1C (single isomer, unassigned; (-)) [listing 2 of 2 here] | – | inactive | inactive | – | – | – | – | – |
| CN1CCc2cccc3c2[C@H]1Cc1ccc(O)c(O)c1-3 [APOMORPHINE] | 227% | – | – | 0.04 | 0.04 | 366 counts/30 min | – | – |
| O=C(CCCN1CCC(O)(c2ccc(Cl)cc2)CC1)c1ccc(F)cc1 [HALOPERIDOL] | 3% | inactive | inactive | 0.19 | 0.19 | – | – | – |
